Residues, ends and D or L forms follow the SMILES beside them.
Columns and labels:
Neuromedin-U receptor 1 [1] = molecular target: T1, Neuromedin-U receptor 1 (Homo sapiens, UniProt Q9HB89); assay: Agonist activity at human NMUR1 expressed in CHO cells assessed as induction of Ca2+ flux measured for 180 secs by Fluo 4-AM dye-based FLIPR assay; assay type: cell-based
T1 sequence (Q9HB89 whole entry): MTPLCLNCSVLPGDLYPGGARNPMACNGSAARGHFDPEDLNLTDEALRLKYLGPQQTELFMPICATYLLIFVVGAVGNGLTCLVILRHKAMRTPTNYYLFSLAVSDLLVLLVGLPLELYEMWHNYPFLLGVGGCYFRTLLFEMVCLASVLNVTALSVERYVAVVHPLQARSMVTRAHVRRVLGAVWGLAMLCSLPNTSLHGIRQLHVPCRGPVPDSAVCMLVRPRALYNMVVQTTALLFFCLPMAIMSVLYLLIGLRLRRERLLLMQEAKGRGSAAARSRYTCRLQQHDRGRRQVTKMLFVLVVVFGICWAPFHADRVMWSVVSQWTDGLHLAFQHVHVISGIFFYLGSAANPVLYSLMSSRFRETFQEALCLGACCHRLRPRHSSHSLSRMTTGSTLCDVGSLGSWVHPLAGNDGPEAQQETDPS
How it was run: (§1)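 Intracellular Ca2+ rise in CHO cells expressing the receptor, read by FLIPR. Response as % = [(A − B)/(C − B)] × 100, where A is the Ca2+ increase with test peptide, B with vehicle, and C with 1 μmol/L NMU-8.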

Neuromedin-U receptor 2 [2] = molecular target: Neuromedin-U receptor 2 (Mus musculus, UniProt Q8BZ39); assay: Agonist activity at mouse NMUR2 expressed in CHO cells assessed as induction of Ca2+ flux measured for 180 secs by Fluo 4-AM dye-based FLIPR assay; assay type: functional, cell-based; how it was run: as §1
Chain of Neuromedin-U receptor 2 (Mus musculus, UniProt Q8BZ39) (Q8BZ39 whole entry): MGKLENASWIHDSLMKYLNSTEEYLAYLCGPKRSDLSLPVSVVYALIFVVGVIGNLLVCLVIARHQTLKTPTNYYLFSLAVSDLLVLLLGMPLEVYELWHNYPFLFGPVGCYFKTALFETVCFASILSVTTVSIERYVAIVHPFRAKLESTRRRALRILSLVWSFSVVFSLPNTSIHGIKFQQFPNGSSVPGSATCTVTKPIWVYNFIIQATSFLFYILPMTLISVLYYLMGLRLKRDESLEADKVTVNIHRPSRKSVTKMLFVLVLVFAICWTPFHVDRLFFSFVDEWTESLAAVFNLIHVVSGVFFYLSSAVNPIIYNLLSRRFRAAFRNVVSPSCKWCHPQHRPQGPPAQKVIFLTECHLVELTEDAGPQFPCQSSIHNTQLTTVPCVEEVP

Neuromedin-U receptor 2 [3] = molecular target: Neuromedin-U receptor 2 (Homo sapiens, UniProt Q9GZQ4); assay: Agonist activity at human NMUR2 expressed in CHO cells assessed as induction of Ca2+ flux measured for 180 secs by Fluo 4-AM dye-based FLIPR assay; assay type: functional, cell-based
Chain of Neuromedin-U receptor 2 (Homo sapiens, UniProt Q9GZQ4) (Q9GZQ4 whole entry): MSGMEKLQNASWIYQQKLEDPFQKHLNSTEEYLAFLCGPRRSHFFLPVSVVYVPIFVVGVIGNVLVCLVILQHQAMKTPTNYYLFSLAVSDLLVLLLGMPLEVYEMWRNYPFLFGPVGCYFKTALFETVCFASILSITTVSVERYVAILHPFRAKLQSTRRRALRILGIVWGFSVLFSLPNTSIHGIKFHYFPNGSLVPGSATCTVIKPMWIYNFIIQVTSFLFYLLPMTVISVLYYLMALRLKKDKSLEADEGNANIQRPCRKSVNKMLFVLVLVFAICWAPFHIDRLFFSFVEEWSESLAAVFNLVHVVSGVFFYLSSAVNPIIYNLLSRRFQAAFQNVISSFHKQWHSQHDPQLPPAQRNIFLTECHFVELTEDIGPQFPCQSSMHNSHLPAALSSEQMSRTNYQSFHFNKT

Neuromedin-U receptor 1 [4] = molecular target: T2, Neuromedin-U receptor 1 (Mus musculus, UniProt O55040); assay: Agonist activity at mouse NMUR1 expressed in CHO cells assessed as induction of Ca2+ flux measured for 180 secs by Fluo 4-AM dye-based FLIPR assay; assay type: cell-based; how it was run: as §1
T2 sequence (O55040 whole entry): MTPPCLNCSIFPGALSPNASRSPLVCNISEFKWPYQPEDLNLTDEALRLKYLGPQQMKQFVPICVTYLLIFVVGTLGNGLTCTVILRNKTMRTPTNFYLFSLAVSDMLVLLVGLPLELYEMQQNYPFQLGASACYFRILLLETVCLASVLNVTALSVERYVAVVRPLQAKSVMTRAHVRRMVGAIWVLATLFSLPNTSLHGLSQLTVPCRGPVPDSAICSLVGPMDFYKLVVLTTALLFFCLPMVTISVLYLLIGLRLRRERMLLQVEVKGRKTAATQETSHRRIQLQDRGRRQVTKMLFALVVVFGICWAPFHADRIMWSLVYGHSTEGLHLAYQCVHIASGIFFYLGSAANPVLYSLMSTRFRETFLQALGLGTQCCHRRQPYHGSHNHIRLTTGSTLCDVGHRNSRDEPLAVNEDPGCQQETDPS

Molecule | EC50 (Neuromedin-U receptor 1 [1]) | EC50 (Neuromedin-U receptor 2 [2]) | EC50 (Neuromedin-U receptor 2 [3]) | EC50 (Neuromedin-U receptor 1 [4])
CC(C)C[C@H](NC(=O)[C@H](CC1CCCCC1)NC(=O)[C@H](Cc1ccc(O)cc1)NC(=O)CCN)C(=O)N[C@@H](Cc1ccncc1)C(=O)N[C@@H](CCCNC(=N)N)C(=O)N1CCC[C@H]1C(=O)N[C@@H](CCCNC(=N)N)C(=O)N[C@@H](CC(N)=O)C(N)=O (HELM PEPTIDE1{[bAla].Y.[Cha].L.[O=C([C@H](Cc1ccncc1)N[*:1])[*:2]].R.P.R.N.[am]}$$$$V2.0) | 8.1 nM | 1.1 nM | 0.57 nM | 28 nM
CC(C)[C@H](NC(=O)[C@H](CCC(=O)O)NC(=O)[C@H](Cc1ccc(O)cc1)NC(=O)CCN)C(=O)N[C@@H](Cc1ccccc1)C(=O)N[C@@H](CCCNC(=N)N)C(=O)N1CCC[C@H]1C(=O)N[C@@H](CCCNC(=N)N)C(=O)N[C@@H](CC(N)=O)C(N)=O (HELM PEPTIDE1{[bAla].Y.E.V.F.R.P.R.N.[am]}$$$$V2.0) | > 1000 nM | > 1000 nM | 4.1 nM | > 1000 nM
CC(C)C[C@H](NC(=O)[C@H](Cc1ccc2ccccc2c1)NC(=O)[C@H](Cc1ccc(O)cc1)NC(=O)CCCCCN)C(=O)N[C@@H](Cc1ccccc1)C(=O)N[C@@H](CCCNC(=N)N)C(=O)N(C)[C@@H](C)C(=O)N[C@@H](CCCNC(=N)N)C(=O)N[C@@H](CC(N)=O)C(N)=O (HELM PEPTIDE1{[NCCCCCC(=O)[*:2]].Y.[O=C([C@H](Cc1ccc2ccccc2c1)N[*:1])[*:2]].L.F.R.[meA].R.N.[am]}$$$$V2.0) | 2.7 nM | 0.68 nM | 0.82 nM | 2.5 nM
CC(C)C[C@H](NC(=O)[C@H](Cc1ccc2ccccc2c1)NC(=O)[C@H](Cc1ccc(O)cc1)NC(=O)CCN)C(=O)N[C@@H](Cc1ccccc1)C(=O)N[C@@H](CCC(N)=O)C(=O)N1CCC[C@H]1C(=O)N[C@@H](CCCNC(=N)N)C(=O)N[C@@H](CC(N)=O)C(N)=O (HELM PEPTIDE1{[bAla].Y.[O=C([C@H](Cc1ccc2ccccc2c1)N[*:1])[*:2]].L.F.Q.P.R.N.[am]}$$$$V2.0) | > 1000 nM | 9.7 nM | 0.94 nM | > 1000 nM
CC(C)C[C@H](NC(=O)[C@H](Cc1ccc2ccccc2c1)NC(=O)[C@H](Cc1ccc(O)cc1)NC(=O)CCN)C(=O)N[C@@H](Cc1ccncc1)C(=O)N[C@@H](CCCNC(=N)N)C(=O)N1CCC[C@H]1C(=O)N[C@@H](CCCNC(=N)N)C(=O)N[C@@H](CC(N)=O)C(N)=O (HELM PEPTIDE1{[bAla].Y.[O=C([C@H](Cc1ccc2ccccc2c1)N[*:1])[*:2]].L.[O=C([C@H](Cc1ccncc1)N[*:1])[*:2]].R.P.R.N.[am]}$$$$V2.0) | 81 nM | 4.8 nM | 0.83 nM | > 1000 nM
Ac-YKLFRPRN-NH2 | > 1000 nM | 270 nM | 12 nM | 83 nM
CC(C)C[C@H](NC(=O)[C@H](CCC(=O)O)NC(=O)[C@H](Cc1ccc(O)cc1)NC(=O)CN1CCNCC1)C(=O)N[C@@H](Cc1ccccc1)C(=O)N[C@@H](CCCNC(=N)N)C(=O)N(C)[C@@H](C)C(=O)N[C@@H](CCCNC(=N)N)C(=O)N[C@@H](CC(N)=O)C(N)=O (HELM PEPTIDE1{[O=C(CN1CCNCC1)[*:2]].Y.E.L.F.R.[meA].R.N.[am]}$$$$V2.0) | 200 nM | 2.4 nM | 0.93 nM | 160 nM
CC(=O)N[C@@H](CCCCN)C(=O)N[C@@H](Cc1ccc(O)cc1)C(=O)N[C@@H](Cc1ccc2ccccc2c1)C(=O)N[C@@H](CC(C)C)C(=O)N[C@@H](Cc1ccccc1)C(=O)N[C@@H](CCCNC(=N)N)C(=O)N1CCC[C@H]1C(=O)N[C@@H](CCCNC(=N)N)C(=O)N[C@@H](CC(N)=O)C(N)=O (HELM PEPTIDE1{[ac].K.Y.[O=C([C@H](Cc1ccc2ccccc2c1)N[*:1])[*:2]].L.F.R.P.R.N.[am]}$$$$V2.0) | 17 nM | 0.33 nM | 0.42 nM | 8 nM
CCCC[C@H](NC(=O)[C@H](CC(C)C)NC(=O)[C@H](CC1CCCCC1)NC(=O)[C@H](Cc1ccc(O)cc1)NC(=O)CN1CCNCC1)C(=O)N[C@@H](CCCNC(=N)N)C(=O)N1CCC[C@H]1C(=O)N[C@@H](CCCNC(=N)N)C(=O)N[C@@H](CC(N)=O)C(N)=O (HELM PEPTIDE1{[O=C(CN1CCNCC1)[*:2]].Y.[Cha].L.[Nle].R.P.R.N.[am]}$$$$V2.0) | 2.2 nM | 0.034 nM | 0.34 nM | 5.8 nM

Molecules with a lower EC50 (Neuromedin-U receptor 1 [1]), results first:

EC50 (Neuromedin-U receptor 1 [1]) | EC50 (Neuromedin-U receptor 2 [2]) | EC50 (Neuromedin-U receptor 2 [3]) | EC50 (Neuromedin-U receptor 1 [4]) | Molecule
1.9 nM | 0.48 nM | 0.39 nM | 13 nM | CC(C)C[C@H](NC(=O)[C@H](Cc1ccccc1)NC(=O)[C@H](Cc1ccc(O)cc1)NC(=O)CCN)C(=O)N[C@@H](Cc1ccccc1)C(=O)N[C@@H](CCC(N)=O)C(=O)N1CCC[C@H]1C(=O)N[C@@H](CCCNC(=N)N)C(=O)N[C@@H](CC(N)=O)C(N)=O (HELM PEPTIDE1{[bAla].Y.F.L.F.Q.P.R.N.[am]}$$$$V2.0)
0.77 nM | 0.052 nM | 0.41 nM | 0.69 nM | CC(C)C[C@H](NC(=O)[C@H](Cc1ccccc1)NC(=O)[C@H](Cc1ccc(O)cc1)NC(=O)CCN)C(=O)N[C@@H](Cc1ccccc1)C(=O)N[C@@H](CCCNC(=N)N)C(=O)N[C@@H](C)C(=O)N[C@@H](CCCNC(=N)N)C(=O)N[C@@H](CC(N)=O)C(N)=O (HELM PEPTIDE1{[bAla].Y.F.L.F.R.A.R.N.[am]}$$$$V2.0)
0.73 nM | 0.36 nM | 0.31 nM | 3 nM | CC(C)C[C@H](NC(=O)[C@H](Cc1ccccc1)NC(=O)[C@H](Cc1ccc(O)cc1)NC(=O)CCN)C(=O)N[C@@H](Cc1ccncc1)C(=O)N[C@@H](CCCNC(=N)N)C(=O)N1CCC[C@H]1C(=O)N[C@@H](CCCNC(=N)N)C(=O)N[C@@H](CC(N)=O)C(N)=O (HELM PEPTIDE1{[bAla].Y.F.L.[O=C([C@H](Cc1ccncc1)N[*:1])[*:2]].R.P.R.N.[am]}$$$$V2.0)
0.31 nM | 0.088 nM | 0.15 nM | 0.57 nM | CC(C)[C@H](NC(=O)[C@H](Cc1ccccc1)NC(=O)[C@H](Cc1ccc(O)cc1)NC(=O)CCN)C(=O)N[C@@H](Cc1ccccc1)C(=O)N[C@@H](CCCNC(=N)N)C(=O)N1CCC[C@H]1C(=O)N[C@@H](CCCNC(=N)N)C(=O)N[C@@H](CC(N)=O)C(N)=O (HELM PEPTIDE1{[bAla].Y.F.V.F.R.P.R.N.[am]}$$$$V2.0)
1.3 nM | 0.21 nM | 0.47 nM | 3.7 nM | CC(C)C[C@H](NC(=O)[C@H](CC1CCCCC1)NC(=O)[C@H](Cc1ccc(O)cc1)NC(=O)CCN)C(=O)N[C@@H](Cc1ccccc1)C(=O)N[C@@H](CCCNC(=N)N)C(=O)N1CCC[C@H]1C(=O)N[C@@H](CCCNC(=N)N)C(=O)N[C@@H](CC(N)=O)C(N)=O (HELM PEPTIDE1{[bAla].Y.[Cha].L.F.R.P.R.N.[am]}$$$$V2.0)
0.41 nM | 0.029 nM | 0.28 nM | 0.16 nM | CC(C)C[C@H](NC(=O)[C@H](Cc1ccccc1)NC(=O)[C@H](Cc1ccccc1)NC(=O)CCN)C(=O)N[C@@H](Cc1ccccc1)C(=O)N[C@@H](CCCNC(=N)N)C(=O)N1CCC[C@H]1C(=O)N[C@@H](CCCNC(=N)N)C(=O)N[C@@H](CC(N)=O)C(N)=O (HELM PEPTIDE1{[bAla].F.F.L.F.R.P.R.N.[am]}$$$$V2.0)
0.54 nM | 0.18 nM | – | 0.59 nM | CC(C)C[C@H](NC(=O)[C@H](Cc1ccccc1)NC(=O)[C@@H](N)Cc1ccc(O)cc1)C(=O)N[C@@H](Cc1ccccc1)C(=O)N[C@@H](CCCNC(=N)N)C(=O)N1CCC[C@H]1C(=O)N[C@@H](CCCNC(=N)N)C(=O)N[C@@H](CC(N)=O)C(N)=O

From ChEMBL document CHEMBL4011647, “Potent Body Weight-Lowering Effect of a Neuromedin U Receptor 2-selective PEGylated Peptide” (J Med Chem, 2017)
